# High-throughput results: PubChem, several laboratories
# Most compounds without a hit are left out; they make up all but 2.1% or so of the library.
# SUMO1 PPI mod: alters human SUMO1 binding to SIM partners | P63165 | SUMO1 binding to a labelled peptide, TR-FRET, 1 h | inhibition, % at 20 µM | 0.33% of 360,000 active | AID 602429; in the data active means inhibition above about 37%
# LMPTP block: LMPTP (human) inhibition; P24666; recombinant LMPTP-A, OMFP fluorogenic substrate, fluorescence intensity; inhibition, % at 20 µM; 0.22% of 360,000 active;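 active means compounds that cut the enzyme signal by at least half of the control window in the single-dose screen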;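 further: plate controls were DMSO wells with enzyme plus substrate for no effect and substrate without enzyme for full effect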
#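 Test system – LMPTP-A phosphatase enzyme · Quantity – 0.625 nM LMPTP-A final · Reagent – OMFP substrate, 400 µM final · Dosing – one test concentration per compound, 20 µM, with 3% DMSO overall · Timing – 50 min enzyme reaction at room temperature, protected from light · Detection – fluorescence intensity · Controls – substrate-only low control, DMSO enzyme-plus-substrate high control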
# STEP block: inhibitors of human striatal-enriched phosphatase STEP | P54829 | recombinant STEP, OMFP fluorogenic substrate, fluorescence | inhibition, % at 20 µM | 0.25% of 360,000 active | AID 588621;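 active means inhibition at 20 µM, scaled per plate between control wells, above about 37%, limit read from the data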;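 further: 0% = DMSO with enzyme and substrate and 100% = substrate only without enzyme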
#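 Assay system: isolated STEP enzyme. Buffer or medium: pH 6.0 Bis-Tris with DTT and Tween 20. Also added: fluorogenic phosphatase substrate OMFP at 25 µM final. Dosing: 20 µM, 1% DMSO. Timing: 20 min reaction, room temperature, in the dark. Measured by: fluorescence intensity, excitation 480 nm, emission 540 nm. Evaluation: normalized % inhibition.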
# DNMT1 block: blocks human DNA methyltransferase DNMT1; P26358; AID 588458; DNMT1 molecular beacon, Hinp1I cleavage, fluorescence; inhibition (reported as % activation of signal), % at 10 µM; 0.83% of 360,000 active; in the data active means inhibition above about 50%
# Scp-1 inhibitor: inhibitors of human Scp-1 phosphatase | Q9GZU7 | Recombinant Scp1, phosphopeptide, malachite green phosphate absorbance | inhibition, % at 20 µM | 0.88% of 340,000 active | AID 493091;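 active means inhibition above about 50% at 20 µM, limit read from the data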;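 further: plate controls were DMSO wells with enzyme for no effect and wells lacking enzyme for full effect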
#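 Test system: SCP-1 phosphatase catalytic domain, residues 76-261 | Compound dosing: One concentration, 20 µM, with 1.0% DMSO | Schedule: 45 min room-temperature reaction, 5 min colour, 30 min stabiliser | Detection: Absorbance at 630 nm | Read-out basis: % inhibition of SCP-1 phosphate liberation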
# GRK2 aptamer HTS: inhibitors of human GRK2 displacing RNA aptamer. P25098. bead flow cytometry, FAM-aptamer displacement from GRK2. inhibition of aptamer binding, % at 10 µM. 0.59% of 330,000 active. AID 488847;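 active means inhibition of aptamer binding above 40%, roughly 3 SD of noise, on plates passing a quality check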;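 further: median bead fluorescence of bound FAM aptamer so fluorescent compounds give negative values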
# Target sequence (P25098 whole entry, looked up): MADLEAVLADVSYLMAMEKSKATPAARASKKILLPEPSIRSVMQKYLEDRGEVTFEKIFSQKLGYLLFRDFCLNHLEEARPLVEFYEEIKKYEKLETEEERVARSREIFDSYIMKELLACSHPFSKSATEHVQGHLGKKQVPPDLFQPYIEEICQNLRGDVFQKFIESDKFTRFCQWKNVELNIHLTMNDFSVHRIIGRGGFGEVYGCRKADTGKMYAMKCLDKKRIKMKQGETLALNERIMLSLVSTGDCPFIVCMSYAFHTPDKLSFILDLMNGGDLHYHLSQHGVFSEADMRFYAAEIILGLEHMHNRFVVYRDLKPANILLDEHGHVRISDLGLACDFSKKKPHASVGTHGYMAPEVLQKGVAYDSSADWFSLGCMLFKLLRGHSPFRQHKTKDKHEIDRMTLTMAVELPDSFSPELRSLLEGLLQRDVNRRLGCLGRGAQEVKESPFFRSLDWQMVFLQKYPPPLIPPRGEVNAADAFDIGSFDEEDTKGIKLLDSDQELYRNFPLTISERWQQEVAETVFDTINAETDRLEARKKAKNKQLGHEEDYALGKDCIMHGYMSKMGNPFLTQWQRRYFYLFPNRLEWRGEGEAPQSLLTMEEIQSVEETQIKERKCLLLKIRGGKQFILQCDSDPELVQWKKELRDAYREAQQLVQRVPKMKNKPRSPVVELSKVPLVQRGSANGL
# DNMT1 interf DR: counter-screen for DNMT1 inhibitors: spectral interference, dose response; shares compounds with DNMT1 block; molecular beacon fluorescence; IC50, µM; 200 tested, under 10 active; AID 602382; call rule not given here
# DNMT1 confirm: DNMT1 inhibition confirmation, single concentration; shares compounds with DNMT1 block; DNMT1 molecular beacon HinP1I cleavage, fluorescence; inhibition, % at 10 µM; 8% of 2,300 active; AID 602385;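 active means average inhibition of at least 30% in the single-concentration confirmation test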
# DNMT1 interf: counter-screen for DNMT1 inhibitors: spectral interference | activation (fluorescence interference), % at 10 µM | 1% of 2,300 active | shares compounds with DNMT1 block | DNMT1 molecular beacon spectral interference counterscreen, fluorescence 485/520;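 active means activation of at least 30% at 10 µM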;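 further: DNMT1 catalytic domain with a HinP1I cleavage step and a FAM/dabcyl DNA beacon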
# Active calls of the source: *; nt = no result shown.
SMILES,SUMO1 PPI mod,LMPTP block,STEP block,DNMT1 block,Scp-1 inhibitor,GRK2 aptamer HTS,DNMT1 confirm,DNMT1 interf,others
COc1ccc(C(O)c2ncc(-c3ccccc3Cl)[nH]2)cc1F (stereo not given),3,2,3,0,nt,nt,nt,nt,
CCN(C(=O)COC(=O)/C=C/c1ccco1)C1CCCCC1,-15,7,20,75*,72*,49*,6,3,
COc1ccc(CCNC(=O)C2CCCN(S(=O)(=O)c3cc(C)ccc3OC)C2)cc1OC (stereo not given),1,1,2,-1,-4,0,nt,nt,
O=C(CCn1c(=S)[nH]c2ccccc2c1=O)Nc1cccc(Cl)c1,-7,0,-2,4,-5,0,nt,nt,
Cc1ccc(CNC(=O)CCn2cc(-c3ccc(F)cc3)nc2-c2ccncc2)cc1,2,-2,2,-4,0,0,nt,nt,
COC(=O)c1ccccc1NC(=O)c1cc(-c2cccs2)on1,0,5,2,56*,0,0,3,-3,
COCC(=O)N1CCC(n2nccc2NC(=O)CCOc2ccccc2)CC1,1,0,1,1,-9,4,nt,nt,
CC(=O)c1ccc(C(=O)Nc2sc3c(c2C(N)=O)CCN(Cc2ccccc2)C3)cc1,-6,2,-13,84*,nt,0,10,3,
O=C1CC(NCC2CCCO2)C(=O)N1c1ccc(F)cc1 (stereo not given),5,-1,-1,81*,-4,3,3,3,
CC(C)C[C@H]1CN(CCCC[C@H]2CNC(=O)C(=O)N2CCc2ccc(O)cc2)C(=O)C(=O)N1CCC1CCCCC1,-1,2,nt,nt,nt,nt,nt,nt,
CC(C)c1ccc(NC(=O)C2(C)Cc3c(-c4ccccc4)ccnc3O2)cc1 (stereo not given),2,4,1,1,nt,nt,nt,nt,
COC(=O)[C@@]12C[C@@H](CC(=O)N3CCCC3)C(=O)N(CCc3ccc(OC)c(OC)c3)C1=CCC(C)(C)C2,0,1,nt,nt,nt,nt,nt,nt,
C[C@H]1CN([C@@H](C)CO)S(=O)(=O)c2ccc(Br)cc2O[C@H]1CN(C)C(=O)c1cccnc1,1,-1,-2,4,nt,nt,nt,nt,
CN(C)CCNc1nc(Oc2cccc(F)c2)c2sccc2n1,-20,4,1,-6,nt,nt,nt,nt,
OCC1OC(Oc2cccc3ccccc23)C(O)C(O)C1O (stereo not given),-3,-1,3,-1,-16,0,nt,nt,
CC(=O)c1ccc(NC(=O)CSc2ccc(-c3ccc(-n4cccn4)cc3)nn2)cc1,6,4,4,71*,-5,0,3,0,
c1cncc(CNc2ncnc3sc4c(c23)CCCC4)c1,3,1,5,-1,-6,1,nt,nt,
O=C1NC(=Nc2ccccc2Cl)S/C1=C\c1cc([N+](=O)[O-])ccc1O,9,3,0,1,-5,8,nt,nt,
O=C(Nc1cccc(Cl)c1)c1cc2c(=O)n3ccccc3nc2s1,6,24,2,62*,-8,0,7,18,
COC(=O)[C@]12CCCCC=C1N(Cc1ccc(Cl)cc1Cl)C(=O)[C@H](CC(=O)N1CCSCC1)C2,7,2,nt,nt,nt,nt,nt,nt,
O=S1(=O)CCN(Cc2cccnc2)CC1,23,-2,0,-2,nt,nt,nt,nt,
Cc1cc(OC(C(=O)O)c2ccccc2)c2c(C)c(Cc3ccccc3)c(=O)oc2c1 (stereo not given),-2,0,4,88*,-5,4,2,6,
COc1cccc2sc3cc(C#Cc4ccccn4)ccc3c(=O)c12,-13,6,2,10,22,2,nt,nt,
Cc1cc2cc(CNC(=S)Nc3ccc(OC(F)(F)F)cc3)ccc2n1C,-71,2,-3,57*,3,0,1,4,
COc1cccc(-c2[nH]nc3c2C(c2ccsc2)C(C#N)=C(N)O3)c1 (stereo not given),-5,-1,0,-16,-11,4,nt,nt,
SMILES,SUMO1 PPI mod,LMPTP block,STEP block,DNMT1 block,Scp-1 inhibitor,GRK2 aptamer HTS,DNMT1 confirm,DNMT1 interf,others
Cc1cc2nc(CN(C)C(=O)C3CCC(=O)N(C4CCCC4)C3)[nH]c2cc1C (stereo not given),4,35,0,73*,nt,nt,0,4,
O=C(CSc1nnc(-c2ccc(OC(F)F)cc2)o1)NC(=O)NCc1ccco1,4,13,6,83*,49,17,26,4,
CC1(C(=O)NCc2ccccc2)CN(S(C)(=O)=O)CC(=O)N1CCc1ccc(O)cc1 (stereo not given),4,-1,nt,nt,nt,nt,nt,nt,
Cc1cc(SCC(=O)N2CCCC2=O)nc2c(C)cccc12,-2,1,-1,80*,-4,1,3,-1,
C=CCn1c(=NC(=O)C2CC2)sc2cc(NC(C)=O)ccc21,3,1,0,1,-12,30,nt,nt,
CCOc1ccc(NC(=O)CCCc2cc(-c3ccc(OCC)cc3)on2)cc1,-2,0,5,57*,-7,0,1,4,
CCn1c(SCC(=O)Nc2ccccc2C)nnc1-c1ccccc1O,3,-1,-2,-1,0,2,nt,nt,
Clc1ccc(-c2nnc3sc(-c4ccc(Br)o4)nn23)cc1,-2,-1,4,112*,-4,0,61*,48*,
CC(C)c1nc2sc3c(SCC(=O)NCc4ccco4)ncnc3c2c2c1CCC2,0,3,1,83*,32,5,-1,-1,
Cc1cc2cc(CNC(=O)Cc3ccc([N+](=O)[O-])cc3)ccc2n1C,-17,17,1,56*,-6,11,1,8,
O=C(O)Cn1ncc2c1-c1ccoc1CC2,9,-1,-2,89*,5,0,5,1,
